According to article PMC12753540 (Investigational New Drugs, 2025):
Several values for one entry are separate records, joined by “and”; a condition that tells them apart may be missing. Equal values may be shown once. Marks after values point to notes of the source that are not given here.

Tests used:
[1] = Phase 1 study: plasma pharmacokinetics, non-compartmental analysis; assay type: in vivo, human (Japanese patients); conditions: for tmax, Median (range) / Cmax / Vd/F / half-life: oral; for tmax, Median (range) / Cmax / Vd/F / half-life / Tmax: plasma; for Cmax / Vd/F / half-life / Tmax: human; for Vd/F: Arithmetic mean (SD); for half-life: t1/2, Arithmetic mean (SD); for Tmax: po, Median (range)
[2] = cited from earlier work
[3] = test system: advanced solid malignancies; test: Phase 1 study: antitumor activity; assay type: in vivo, human (Japanese patients); conditions: for Best overall response: Complete response / Best overall response: Partial response: confirmed; for Best overall response: Stable disease: maintained ≥ 7 weeks from Cycle 1 Day 1; for Median PFS: Kaplan-Meier, data cutoff May 25, 2023
How it was run: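 Oral twice-daily dosing on Days 1–7 of 28-day cycles, after a single oral dose on C0D1 (4-day Cycle 0). Tumors were imaged by CT or MRI at baseline, then by the same method every 8 weeks (±1 week) until progression, per RECIST 1.1. CR/PR needed confirmation ≥4 weeks later, and SD had to last ≥7 weeks from C1D1. ORR was limited to measurable disease, with Clopper-Pearson 95% CI; PFS by Kaplan–Meier.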

advanced solid tumors = conditions: monotherapy, cited from earlier work
[4] = test system: advanced gastric cancer, metastatic melanoma, non-small-cell lung cancer; conditions: in combination with durvalumab; phase 2 studies; cited from earlier work
[5] = Phase 1 study: safety and tolerability; assay type: in vivo, human (Japanese patients with advanced solid tumors)
How it was run: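 Oral dosing was 240 mg BID on Days 1–7 (Cohort 1) or 160 mg BID on Days 1–14 (Cohort 2) of 28-day cycles, after a single dose on C0D1, using a rolling-6 escalation design. DLTs were assessed over Cycles 0 and 1. AEs were coded by MedDRA and graded by CTCAE v4.03. The TEAE window ran from first dose to 30 (+7) days after the last dose or discontinuation. Relatedness was judged by the investigator. Data were summarized descriptively for all patients who received ≥1 dose.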

[6] = Multiple-dose administration, Cohort 1 240 mg BID (n = 6)
[7] = Multiple-dose administration, Cohort 2 160 mg BID (n = 6)
[8] = Single-dose administration, Cohort 1 240 mg (n = 6)
[9] = Single-dose administration, Cohort 2 160 mg (n = 6)
[10] = 160 mg, Single-dose administration, Cohort 2 160 mg (n = 6)
[11] = 240 mg, Single-dose administration, Cohort 1 240 mg (n = 6)
[12] = Cohort 1 240 mg BID (n = 6), Any grade
[13] = Cohort 2 160 mg BID (n = 6), Any grade

C[C@@H]1COCCN1c1cc(C2([S@](C)(=N)=O)CC2)nc(-c2cc[nH]c3nccc2-3)n1 [ceralasertib]
AUCss, Geometric mean (CV%) [1, 6]: 94,970 (20.38) ng x h/mL
AUCss,last, Geometric mean (CV%) [1, 6]: 92,140 (20.55) ng x h/mL
CLss/F, Arithmetic mean (SD) [1, 6]: 2.568 (0.4725) L/h
Css,max, Geometric mean (CV%) [1, 6]: 11,970 (16.26) ng/mL
tss,max, Median (range) ([1]; Multiple-dose administration, Cohort 1 240 mg BID (n = 6), Cycle 1 Day 7): 1.97 (0.95–2.83) h
AUCss, Geometric mean (CV%) [1, 7]: 57,400 (17.41) ng x h/mL
AUCss,last, Geometric mean (CV%) [1, 7]: 56,020 (17.05) ng x h/mL
CLss/F, Arithmetic mean (SD) [1, 7]: 2.822 (0.4864) L/h
Css,max, Geometric mean (CV%) [1, 7]: 8132 (16.01) ng/mL
tss,max, Median (range) ([1]; Multiple-dose administration, Cohort 2 160 mg BID (n = 6), Cycle 1 Day 8): 1.87 (0.52–2.92) h
AUC(0–12), Geometric mean (CV%) [1, 8]: 54,260 (12.8) ng x h/mL
AUCinf, Geometric mean (CV%) [1, 8]: 102,800 (20.67) ng x h/mL
AUClast, Geometric mean (CV%) [1, 8]: 100,700 (19.14) ng x h/mL
CL/F, Arithmetic mean (SD) [1, 8]: 2.4 L/h and 2.375 (0.4926) L/h
Vz/F, Arithmetic mean (SD) [1, 8]: 40.47 (7.307) L
t1/2, Arithmetic mean (SD) [1, 8]: 12.24 (3.472) h
tmax, Median (range) [1, 8]: 2.04 (1.98–3.97) h
AUC(0–12), Geometric mean (CV%) [1, 9]: 39,160 (16.33) ng x h/mL
AUCinf, Geometric mean (CV%) [1, 9]: 71,440 (29.19) ng x h/mL
AUClast, Geometric mean (CV%) [1, 9]: 69,120 (25.54) ng x h/mL
CL/F, Arithmetic mean (SD) [1, 9]: 2.3 L/h and 2.318 (0.6707) L/h
Vz/F, Arithmetic mean (SD) [1, 9]: 43.03 (8.284) L
tmax, Median (range) [1, 9]: 1.92 (0.85–2.13) h
Cmax ([1]; 160 mg): 6550 ng/mL
Vd/F ([1]; 160 mg, Vss/F, Multiple-dose administration, Cohort 2 160 mg BID (n = 6)): 35.3 L
half-life [1, 10]: 13.9 h
Cmax ([1]; 240 mg): 7670 ng/mL
Vd/F ([1]; 240 mg, Vss/F, Multiple-dose administration, Cohort 1 240 mg BID (n = 6)): 33.8 L
Vd/F ([1]; 240 mg, Vz/F, Single-dose administration, Cohort 1 240 mg (n = 6)): 40.5 L
half-life [1, 11]: 12.2 h
Tmax [1, 10]: 1.9 h
Tmax [1, 11]: 2 h
Accumulation of ceralasertib in plasma ([1]; multiple administrations at 160 mg or 240 mg): up to 1.8 fold
Arithmetic mean TCP ([1]; range across both cohorts, multiple dosing): 0.82–0.94
Dose proportionality of exposure ([1]; single and multiple dosing, 160 mg and 240 mg): A trend suggesting a dose-proportional increase in exposure
Median tmax ([2]; Caucasian patients, PATRIOT study): 0.5 to 4 h
Mean t1/2 after single dosing ([2]; PATRIOT studies, at higher doses): 11.2 to 12.8 h
Best overall response: Not evaluable ([3]; Cohort 1 240 mg BID (n = 6)): 1 (16.7) n (%)
Best overall response: Not evaluable, No post-baseline assessment ([3]; Cohort 1 240 mg BID (n = 6)): 1 (16.7) n (%)
Best overall response: Objective response ([3]; Cohort 1 240 mg BID (n = 6)): 0 n (%)
Best overall response: Progressive disease ([3]; Cohort 1 240 mg BID (n = 6)): 3 n (%) and 3 (50.0) n (%)
Best overall response: Complete response ([3]; Cohort 1 240 mg BID (n = 6)): 0 n (%)
Best overall response: Partial response ([3]; Cohort 1 240 mg BID (n = 6)): 0 n (%)
Best overall response: Stable disease ([3]; Cohort 1 240 mg BID (n = 6)): 2 n (%) and 2 (33.3) n (%)
Median PFS ([3]; Cohort 1 240 mg BID): 2.1 months
Best overall response: Not evaluable ([3]; Cohort 2 160 mg BID (n = 6)): 0 n (%)
Best overall response: Not evaluable, No post-baseline assessment ([3]; Cohort 2 160 mg BID (n = 6)): 0 n (%)
Best overall response: Objective response ([3]; Cohort 2 160 mg BID (n = 6)): 0 n (%)
Best overall response: Progressive disease ([3]; Cohort 2 160 mg BID (n = 6)): 2 n (%) and 2 (33.3) n (%)
Best overall response: Complete response ([3]; Cohort 2 160 mg BID (n = 6)): 0 n (%)
Best overall response: Partial response ([3]; Cohort 2 160 mg BID (n = 6)): 0 n (%)
Best overall response: Stable disease ([3]; Cohort 2 160 mg BID (n = 6)): 4 n (%) and 4 (66.7) n (%)
Median PFS ([3]; Cohort 2 160 mg BID): 3.3 months
Patients with best objective response of stable disease ([3]; both cohorts in total, 12 patients): 6 patients
Disease control (evaluable patients) (advanced solid tumors; 39 of 66 evaluable patients): 59%
Confirmed partial response (advanced solid tumors; 66 evaluable patients): 5 n
Stable disease or unconfirmed PR (advanced solid tumors; 66 evaluable patients): 34 n
Objective response rates (ORR) [4]: 14 to 31%
Any DLT ([5]; Cohort 1 240 mg BID (n = 6)): 1 (16.7)* n (%)
Any SAE ([5]; Cohort 1 240 mg BID (n = 6)): 0 n (%)
Any SAE related to treatment ([5]; Cohort 1 240 mg BID (n = 6)): 0 n (%)
Any SAE related to treatment, Grade ≥ 3 ([5]; Cohort 1 240 mg BID (n = 6)): 0 n (%)
Any SAE, Grade ≥ 3 ([5]; Cohort 1 240 mg BID (n = 6)): 0 n (%)
Any TEAE ([5]; Cohort 1 240 mg BID (n = 6)): 6 (100) n (%)
Any TEAE leading to death ([5]; Cohort 1 240 mg BID (n = 6)): 0 n (%)
Any TEAE leading to discontinuation of ceralasertib ([5]; Cohort 1 240 mg BID (n = 6)): 1 (16.7)* n (%)
Any TEAE leading to discontinuation of ceralasertib, Related to treatment ([5]; Cohort 1 240 mg BID (n = 6)): 1 (16.7)* n (%)
Any TEAE leading to dose interruption of ceralasertib ([5]; Cohort 1 240 mg BID (n = 6)): 0 n (%)
Any TEAE leading to dose interruption of ceralasertib, Related to treatment ([5]; Cohort 1 240 mg BID (n = 6)): 0 n (%)
Any TEAE leading to dose reduction of ceralasertib ([5]; Cohort 1 240 mg BID (n = 6)): 1 (16.7) n (%)
Any TEAE leading to dose reduction of ceralasertib, Related to treatment ([5]; Cohort 1 240 mg BID (n = 6)): 1 (16.7) n (%)
Any TEAE, Grade ≥ 3 ([5]; Cohort 1 240 mg BID (n = 6)): 1 (16.7)* n (%)
Any TRAE ([5]; Cohort 1 240 mg BID (n = 6)): 5 (83.3) n (%)
Any TRAE leading to death ([5]; Cohort 1 240 mg BID (n = 6)): 0 n (%)
Any TRAE, Grade ≥ 3 ([5]; Cohort 1 240 mg BID (n = 6)): 1 (16.7)* n (%)
TEAE: Anemia [5, 12]: 3 n (%)
TEAE: Constipation [5, 12]: 2 n (%)
TEAE: Nausea [5, 12]: 3 n (%)
TEAE: Neutrophil count decreased [5, 12]: 2 n (%)
TEAE: Platelet count decreased [5, 12]: 2 n (%)
Any DLT ([5]; Cohort 2 160 mg BID (n = 6)): 1 (16.7)^† n (%)
Any SAE ([5]; Cohort 2 160 mg BID (n = 6)): 2 (33.3) n (%)
Any SAE related to treatment ([5]; Cohort 2 160 mg BID (n = 6)): 1 (16.7)^† n (%)
Any SAE related to treatment, Grade ≥ 3 ([5]; Cohort 2 160 mg BID (n = 6)): 1 (16.7)^† n (%)
Any SAE, Grade ≥ 3 ([5]; Cohort 2 160 mg BID (n = 6)): 2 (33.3) n (%)
Any TEAE ([5]; Cohort 2 160 mg BID (n = 6)): 6 (100) n (%)
Any TEAE leading to death ([5]; Cohort 2 160 mg BID (n = 6)): 0 n (%)
Any TEAE leading to discontinuation of ceralasertib ([5]; Cohort 2 160 mg BID (n = 6)): 0 n (%)
Any TEAE leading to discontinuation of ceralasertib, Related to treatment ([5]; Cohort 2 160 mg BID (n = 6)): 0 n (%)
Any TEAE leading to dose interruption of ceralasertib ([5]; Cohort 2 160 mg BID (n = 6)): 1 (16.7)^† n (%)
Any TEAE leading to dose interruption of ceralasertib, Related to treatment ([5]; Cohort 2 160 mg BID (n = 6)): 1 (16.7)^† n (%)
Any TEAE leading to dose reduction of ceralasertib ([5]; Cohort 2 160 mg BID (n = 6)): 1 (16.7)^† n (%)
Any TEAE leading to dose reduction of ceralasertib, Related to treatment ([5]; Cohort 2 160 mg BID (n = 6)): 1 (16.7)^† n (%)
Any TEAE, Grade ≥ 3 ([5]; Cohort 2 160 mg BID (n = 6)): 2 (33.3) n (%)
Any TRAE leading to death ([5]; Cohort 2 160 mg BID (n = 6)): 0 n (%)
Any TRAE, Grade ≥ 3 ([5]; Cohort 2 160 mg BID (n = 6)): 1 (16.7)^† n (%)
TEAE: Anemia [5, 13]: 4 n (%)
TEAE: Nausea [5, 13]: 4 n (%)
TEAE: Platelet count decreased [5, 13]: 4 n (%)
TEAE: White blood cell count decreased [5, 13]: 3 n (%)
Patients with grade ≥ 3 treatment-emergent adverse event ([5]; both cohorts, 12 patients treated): 3 patients
Overall tolerability ([5]; monotherapy, both regimens): well tolerated with an acceptable safety profile
Patients with low grade (grade ≤ 2) events only ([5]; of 12 patients enrolled): 9 patients
